ChEMBL document CHEMBL2401619, “Novel small molecule inhibitors targeting the "switch region" of bacterial RNAP: structure-based optimization of a virtual screening hit” (Eur J Med Chem, 2013)
≈ marks a conversion by molar mass, not a printed value.

Tests used:
[1] = system: Escherichia coli; assay: Antibacterial activity against Escherichia coli expressing ToLC mutant assessed as growth inhibiiton after 18 hrs; assay type: functional
Summary of the method: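 E. coli TolC (efflux-defective) in LB, start OD600 0.03, compounds predissolved in DMSO (max 1% final); serial dilutions, final 0.02–100 µg/mL, each concentration in duplicate. OD read at compound addition and after 18 h at 37 °C, 50 rpm. MIC = lowest concentration with no detectable growth; mean of two independent runs (three if MIC < 10 µg/mL).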

[2] = system: Pseudomonas aeruginosa; assay: Antibacterial activity against Pseudomonas aeruginosa PAO1 assessed as growth inhibiiton after 18 hrs; assay type: functional; details: PAO1, 18 h
Summary of the method: (§1)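 Broth dilution in LB, start OD600 0.03, compounds predissolved in DMSO (max 1% final), serial dilutions 0.02–100 µg/mL tested in duplicate. Incubation 18 h, 37 °C, 50 rpm (200 rpm for PAO1). OD read at start and after incubation. MIC is the lowest concentration with no detectable growth. Values are means of two independent runs, three if MIC <10 µg/mL.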

[3] = system: Staphylococcus aureus; assay: Antibacterial activity against Staphylococcus aureus subsp. aureus Newman assessed as growth inhibiiton after 18 hrs; assay type: functional; summary of the method: as §1
[4] = Antibacterial activity against Bacillus subtilis subsp. subtilis assessed as growth inhibiiton after 18 hrs; assay type: functional; summary of the method: as §1
[5] = Inhibition of Escherichia coli RNAP assessed as incorporation of [5,6-3H]UTP preincubated for 10 mins followed by DNA template and ATP, CTP, GTP, UTP, [5,6-3H]UTP addition measured after 10 mins by scintillation counting analysis
Summary of the method: (§2)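 Purchased E. coli RNAP holoenzyme (1 unit, 0.5 µg) with 40 mM Tris-HCl pH 7.5, 150 mM KCl, 10 mM MgCl2, 10 mM DTT, 0.1% CHAPS, RNase inhibitor and compound in 2% DMSO final, preincubated 10 min at 25 °C. Reaction started with religated pcDNA3.1 template (3500 ng), 400 µM ATP/CTP/GTP, 100 µM UTP and 60 nCi [3H]-UTP, then run 10 min at 37 °C. TCA-precipitated RNA counted by scintillation and compared with DMSO controls.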

[6] = system: Escherichia coli; assay: Antibacterial activity against Escherichia coli K-12 assessed as growth inhibiiton after 18 hrs; assay type: functional; details: K-12, 18 h; summary of the method: as §1
[7] = system: Escherichia coli; assay: Inhibition of Escherichia coli RNAP assessed as incorporation of [5,6-3H]UTP at 100 uM preincubated for 10 mins followed by DNA template and ATP, CTP, GTP, UTP, [5,6-3H]UTP addition measured after 10 mins by scintillation counting analysis relative to control; summary of the method: as §2
[8] = system: Escherichia coli; assay: Inhibition of Escherichia coli RNAP assessed as incorporation of [5,6-3H]UTP at 25 uM preincubated for 10 mins followed by DNA template and ATP, CTP, GTP, UTP, [5,6-3H]UTP addition measured after 10 mins by scintillation counting analysis relative to control; summary of the method: as §2
[9] = system: Escherichia coli; assay: Inhibition of RNAP in Escherichia coli expressing ToLC mutant assessed as reduction of RNA level at 100 uM after 40 mins by whole cell assay in presence of [3H]-uridine relative to control
Summary of the method: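 E. coli TolC grown in LB. 3H-uridine (1 µCi/mL) added in log phase, 3 min before compound (100 µM, 0.5% DMSO). 300 µL culture harvested 40 min later and precipitated with 2 volumes of 10% TCA for 45 min at 4 °C. Precipitate collected on glass-fibre filters and radioactivity counted.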

[10] = system: Escherichia coli; assay: Inhibition of Escherichia coli RNAP assessed as incorporation of [5,6-3H]UTP at 50 uM preincubated for 10 mins followed by DNA template and ATP, CTP, GTP, UTP, [5,6-3H]UTP addition measured after 10 mins by scintillation counting analysis relative to control; summary of the method: as §2
[11] = system: Escherichia coli; assay: Reduction of resistance frequencies in Escherichia coli expressing ToLC mutant at 2 x MIC after 16 hrs relative to rifampicin, myxopyronin; assay type: functional
Summary of the method: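 E. coli TolC cell count per mL set by plating dilutions on LB agar and counting colonies. […] Resistance frequency derived from the threshold inoculum at which growth (resistance) appeared.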

| SMILES | MIC [1] [µg/mL] | MIC [2] [µg/mL] | MIC [3] [µg/mL] | MIC [4] [µg/mL] | IC50 [5] [µM] | MIC [6] [µg/mL] | pIC50 [5] | other results |
| --- | --- | --- | --- | --- | --- | --- | --- | --- |
| CO[C@H]1/C=C/O[C@@]2(C)Oc3c(C)c(O)c4c(O)c(c(/C=N/N5CCN(C)CC5)c(O)c4c3C2=O)NC(=O)/C(C)=C\C=C\[C@H](C)[C@H](O)[C@@H](C)[C@@H](O)[C@@H](C)[C@H](OC(C)=O)[C@@H]1C [RIFAMPIN] | 5 (≈ 6.08 µM) | 13 (≈ 15.8 µM) | 0.02 (≈ 0.0243 µM) | 4.8 (≈ 5.83 µM) | 0.03 | 7 (≈ 8.51 µM) | – | – |
| CCN(Cc1ccccc1)C(=O)Nc1cc(-c2ccc(OC)cc2)sc1C(=O)O | 15 (≈ 36.5 µM) | – | – | – | 240 | – | 3.62 | – |
| CC(C)(C)OC(=O)c1c(NC(=O)Nc2ccccc2)sc2c1CCCCCC2 | 33 (≈ 82.4 µM) | – | – | – | – | – | – | inhibition [7]: 4% |
| O=C(NCCc1ccccc1)Nc1cc(-c2ccc(Cl)c(Cl)c2)sc1C(=O)O | 8 (≈ 18.4 µM) | > 25 | 6 (≈ 13.8 µM) | 7 (≈ 16.1 µM) | 26 | > 25 | – | – |
| CCN(Cc1ccccc1)C(=O)Nc1cc(-c2ccc(Cl)cc2)sc1C(=O)OC | > 25 | – | – | – | – | – | – | inhibition [8]: 2% |
| CCN(Cc1ccccc1)C(=O)Nc1cc(-c2ccc(Cl)c(Cl)c2)sc1C(=O)O | 10 (≈ 22.3 µM) | > 25 | 8 (≈ 17.8 µM) | 11 (≈ 24.5 µM) | 22 | > 25 | 4.66 | inhibition [9]: 60% |
| CCN(Cc1ccccc1)C(=O)Nc1cc(-c2ccccc2)sc1C(=O)O | 17 (≈ 44.7 µM) | – | – | – | 292 | – | 3.52 | – |
| O=C(Nc1ccccc1)Nc1sc2c(c1C(=O)O)CCCCCC2 | > 25 | – | – | – | – | – | – | inhibition [8]: 3% |
| CCN(Cc1ccccc1)C(=O)Nc1cc(-c2cccc([N+](=O)[O-])c2)sc1C(=O)O | 22 (≈ 51.7 µM) | – | – | – | 80 | – | 4.1 | – |
| CCOC(=O)c1c(NC(=O)Nc2ccccc2)sc2c1CCCCCC2 [UREIDOTHIOPHENE] | – | – | – | – | – | – | – | inhibition [10]: 2% |
| CCN(Cc1ccccc1)C(=O)Nc1cc(-c2ccc(Cl)c(C(F)(F)F)c2)sc1C(=O)O | 12 (≈ 24.8 µM) | > 50 | 5 (≈ 10.4 µM) | 20 (≈ 41.4 µM) | 21 | > 50 | 4.68 | – |
| CCCCN(Cc1ccccc1)C(=O)Nc1cc(-c2ccc(Cl)c(Cl)c2)sc1C(=O)O | > 50 | > 50 | > 50 | > 50 | 9 | > 50 | – | – |
| O=C(Nc1ccccc1)Nc1cc(-c2ccc(Cl)c(Cl)c2)sc1C(=O)O | 12 (≈ 29.5 µM) | > 50 | 6 (≈ 14.7 µM) | 12 (≈ 29.5 µM) | 25 | > 50 | – | – |
| CCN(Cc1ccccc1)C(=O)Nc1cc(-c2cccc(C(F)(F)F)c2)sc1C(=O)O | 38 (≈ 84.7 µM) | – | – | – | 53 | – | 4.28 | – |
| CCN(Cc1ccccc1)C(=O)Nc1cc(-c2ccc(C#N)cc2)sc1C(=O)O | 25 (≈ 61.7 µM) | – | – | – | 133 | – | 3.88 | – |
| CN(C(=O)Nc1cc(-c2ccc(Cl)c(Cl)c2)sc1C(=O)O)c1ccccc1 | 9 (≈ 21.4 µM) | – | – | – | 45 | – | – | – |
| CCN(Cc1ccccc1)C(=O)Nc1cc(-c2ccc(Cl)c(CCCCNC(=O)OC)c2)sc1C(=O)O | 25 (≈ 45.9 µM) | – | – | – | 20 | – | – | – |
| CN(Cc1ccccc1)C(=O)Nc1cc(-c2ccc(Cl)c(Cl)c2)sc1C(=O)O | 5 (≈ 11.5 µM) | – | – | – | – | – | – | inhibition [7]: 12% |
| CCCCN(CCc1ccccc1)C(=O)Nc1cc(-c2ccc(Cl)c(Cl)c2)sc1C(=O)O | > 25 | – | – | – | 7 | – | – | – |
| CCN(Cc1ccccc1)C(=O)Nc1cc(-c2ccc(C(F)(F)F)cc2)sc1C(=O)O | 21 (≈ 46.8 µM) | – | – | – | 51 | – | 4.29 | – |

| SMILES | MIC [1] [µg/mL] | MIC [2] [µg/mL] | MIC [3] [µg/mL] | MIC [4] [µg/mL] | IC50 [5] [µM] | MIC [6] [µg/mL] | pIC50 [5] | other results |
| --- | --- | --- | --- | --- | --- | --- | --- | --- |
| CCN(Cc1ccccc1)C(=O)Nc1cc(-c2ccc([N+](=O)[O-])cc2)sc1C(=O)O | 23 (≈ 54.1 µM) | – | – | – | 73 | – | 4.14 | – |
| CCCCN(C(=O)Nc1cc(-c2ccc(Cl)c(Cl)c2)sc1C(=O)O)c1ccccc1 | > 25 | – | – | – | 14 | – | – | – |
| CCN(Cc1ccccc1)C(=O)Nc1cc(-c2ccc(Cl)cc2Cl)sc1C(=O)O | 8 (≈ 17.8 µM) | > 50 | 12 (≈ 26.7 µM) | 10 (≈ 22.3 µM) | 32 | > 50 | 4.49 | – |
| CCN(Cc1ccccc1)C(=O)Nc1cc(-c2cccc(Cl)c2)sc1C(=O)O | 9 (≈ 21.7 µM) | > 100 | 21 (≈ 50.6 µM) | 12 (≈ 28.9 µM) | 72 | > 100 | 4.14 | fold change (FC) [11]: >500 |
| CCCN(Cc1ccccc1)C(=O)Nc1cc(-c2ccc(Cl)c(Cl)c2)sc1C(=O)O | > 25 | – | – | – | 14 | – | – | – |
| CCN(Cc1ccccc1)C(=O)Nc1cc(-c2ccc(OC(F)(F)F)cc2)sc1C(=O)O | 21 (≈ 45.2 µM) | > 100 | 9 (≈ 19.4 µM) | 20 (≈ 43.1 µM) | 45 | > 100 | 4.35 | – |
| CCN(Cc1ccccc1)C(=O)Nc1cc(-c2cc(Cl)ccc2Cl)sc1C(=O)O | 9 (≈ 20 µM) | – | – | – | 35 | – | 4.46 | – |
| CCCN(CCc1ccccc1)C(=O)Nc1cc(-c2ccc(Cl)c(Cl)c2)sc1C(=O)O | > 25 | – | – | – | 12 | – | – | – |
| CCN(Cc1ccccc1)C(=O)Nc1cc(-c2ccc(C)cc2)sc1C(=O)O | 21 (≈ 53.2 µM) | – | – | – | 137 | – | 3.86 | – |
| CCN(Cc1ccccc1)C(=O)Nc1cc(-c2cc(Cl)cc(Cl)c2)sc1C(=O)O | – | – | – | – | 25 | – | 4.6 | – |
| O=C(NCc1ccccc1)Nc1cc(-c2ccc(Cl)c(Cl)c2)sc1C(=O)O | 10 (≈ 23.7 µM) | – | – | – | 45 | – | – | – |
| CC(C)NC(=O)Nc1cc(-c2ccc(Cl)c(Cl)c2)sc1C(=O)O | 15 (≈ 40.2 µM) | – | – | – | – | – | – | inhibition [7]: 26% |
| CCN(Cc1ccccc1)C(=O)Nc1cc(-c2ccc(Cl)cc2)sc1C(=O)O | 11 (≈ 26.5 µM) | – | – | – | 75 | – | 4.12 | – |
| O=C(O)c1sc(-c2ccc(Cl)c(Cl)c2)cc1NC(=O)N(Cc1ccccc1)Cc1ccccc1 | > 25 | > 25 | 3 (≈ 5.87 µM) | > 25 | 6 | > 25 | – | – |
| CCCCNC(=O)Nc1cc(-c2ccc(Cl)c(Cl)c2)sc1C(=O)O | 13 (≈ 33.6 µM) | – | – | – | 91 | – | – | – |
| CCCCCCNC(=O)Nc1cc(-c2ccc(Cl)c(Cl)c2)sc1C(=O)O | > 25 | – | – | – | 19 | – | – | – |
| CCCC/C(C)=C/C=C(\C)C(=O)c1c(O)cc([C@H](C)CC/C=C/NC(=O)OC)oc1=O [MYXOPYRONIN B] | 0.8 (≈ 1.85 µM) | > 25 | 0.5 (≈ 1.16 µM) | 0.9 (≈ 2.09 µM) | 0.35 | > 25 | – | – |
| NC(=O)Nc1cc(-c2ccc(Cl)c(Cl)c2)sc1C(=O)O | > 25 | – | – | – | – | – | – | inhibition [7]: 26% |
| CCN(C(=O)Nc1cc(-c2ccc(Cl)c(Cl)c2)sc1C(=O)O)c1ccccc1 | 16 (≈ 36.8 µM) | – | – | – | 36 | – | – | – |
| CCCCCNC(=O)Nc1cc(-c2ccc(Cl)c(Cl)c2)sc1C(=O)O | 10 (≈ 24.9 µM) | > 25 | > 25 | 8 (≈ 19.9 µM) | 35 | > 25 | – | – |
